# Compounds with a hit are over-represented: about 1.4% of the library has one in this group of screens.
# ZTA counter = counter-screen for EBNA-1 inhibitors: inhibitors of Epstein-Barr virus ZTA. ZTA-DNA binding, fluorescence polarization. P03206. hit rate 0.15% among 320,000. inhibition, % at 11 µM; in the data active = inhibition above about 33%
# Target sequence (P03206 whole entry, looked up): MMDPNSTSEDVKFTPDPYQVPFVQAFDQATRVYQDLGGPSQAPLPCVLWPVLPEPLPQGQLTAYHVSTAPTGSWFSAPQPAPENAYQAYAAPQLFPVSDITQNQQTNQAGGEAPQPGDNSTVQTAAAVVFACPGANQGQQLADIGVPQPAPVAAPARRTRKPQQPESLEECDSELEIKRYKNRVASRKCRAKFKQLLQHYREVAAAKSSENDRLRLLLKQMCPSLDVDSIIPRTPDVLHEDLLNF
# HCV NS3 hel inh = inhibitors of Hepatitis C virus NS3 helicase; NS3 helicase DNA unwinding, Cy5 molecular beacon fluorescence; inhibition, % at 10.9 µM; hit rate 0.56% among 290,000;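 active = inhibition above the mean of all tested compounds plus 3 SD, set per campaign, cut at about 35% in these data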;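 note: 0% = DMSO wells and 100% = thioflavine S control wells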
#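 Measured by: Cy5 fluorescence, 0 and 60 min reads / Assay system: NS3 helicase fragment of HCV / Control set: low DMSO, high thioflavine S at 110 µM / Times: 1 h reaction at 25 °C, ATP-initiated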
# Fh CTSL1 inh = cathepsin L1 inhibition, PFM18AAP counter-screen | recombinant F. hepatica cathepsin L1, Z-Leu-Arg-MCA fluorescence | hit rate 0.49% among 300,000 | inhibition, % at 5.96 µM;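 active = inhibition above the mean of all tested compounds plus 3 SD, set per screening campaign, cut at about 17% in these data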;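 note: 0% = plate median of test compound wells and 100% = 1 µM Z-Phe-Ala-diazomethylketone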
# EBNA-1 inh = blocks EBNA-1 binding to DNA; EBNA-1 DNA binding, fluorescence polarization; hit rate 0.34% among 300,000; AID 1950; inhibition, % at 14.8 µM; in the data active = inhibition above about 28%
# * hit, by the source's call; / = no result shown; + = active, no number.
SMILES,ZTA counter,HCV NS3 hel inh,Fh CTSL1 inh,EBNA-1 inh
O=C(CCNC(=O)c1ccc(Br)o1)NCc1ccccc1Cl,1.9,5.1,-1.8,4.5
CC(C)(C)c1cc[n+](C2=C([O-])c3ccccc3C(=O)/C2=N\S(=O)(=O)c2cccs2)cc1,12.7,15.3,23.7*,-5.7
COc1cc(CNC2CCCCCCC2)cc(Cl)c1OCC(N)=O,-0.2,12.8,0.3,-6.2
CCNc1ccc(Br)cc(C(=O)/C=C/c2ccc(Cl)cc2)c1=O,8.1,28.1,1.5,-1.5
CCOC(=O)N1CCC(N2Cc3cccc(C(=O)NCc4ccccn4)c3C2=O)CC1,-12.1,3.5,26.5*,3.4
O=S(=O)(Cc1ccccc1Cl)CC(O)COc1ccccc1Cl (centres undefined),6.4,-7.2,0.6,5.9
CS(=O)(=O)c1ccc(C(=O)NCC2(N3CCCCC3)CCCCC2)cc1,-26.5,10.5,28.9*,-1.7
CN(C)c1ccc(NC(=O)N2CCOCC2)cc1,61.7*,4.6,5.4,49.8*
O=C(O)c1ccccc1C(=O)c1ccc(Cl)cc1,1.8,-6.7,-0.1,0.6
O=C(CSc1ccccc1)NCC1(N2CCCCC2)CCCCC1,-10.6,/,59.6*,-6.7
NS(=O)(=O)c1ccc(NC(=O)COC(=O)c2ccc([N+](=O)[O-])s2)cc1,0.8,0.2,67.8*,0.4
C#CCOCCOCCOCCNc1nc(N2CCN(C(=O)[C@H]([C@@H](C)CC)n3cc([C@@H](N)Cc4ccc(O)cc4)nn3)CC2)nc(N2CCN(C(=O)[C@H](CCCCN)n3cc([C@@H](N)CC(C)C)nn3)CC2)n1,-13.0,-56.5,28.0*,10.0
O=[N+]([O-])c1cccnc1NCCc1ccccc1,3.7,-6.6,5.0,-0.2
N/C(=N\S(=O)(=O)c1cccs1)c1ccccc1,18.4,2.0,-2.2,2.3
O=C(COC(=O)c1ccc([N+](=O)[O-])s1)NC(=O)NCc1ccccc1,2.0,-7.5,18.0*,-18.9
COCCN(C(=O)CCl)C(C(=O)NC1CCCCC1)c1ccccc1C (centres undefined),3.7,5.0,27.3*,-0.2
COC(=O)c1cccc(Nc2cc(C)nc(-c3ccccc3O)n2)c1,19.2,-6.5,2.2,5.2
Cc1nc2ccccc2c(=O)n1/N=C/c1ccccc1,-0.7,-3.4,0.5,4.5
C=C1CCN([C@@H](Cc2ccccc2)C(=O)NCc2ccccc2)S(=O)(=O)c2ccccc21,7.5,/,-0.3,0.0
CCOc1ccc(CN(C)CC(=O)Nc2cccc(C)c2)cc1OC,-0.9,-4.3,-0.1,0.6
O=C(N/C(=C\c1cccc([N+](=O)[O-])c1)C(=O)N1CCOCC1)c1ccco1,-9.9,0.6,-1.2,-19.5
COc1ccc(NC(=O)Nc2cccc(C(=O)N3CCOCC3)c2)cc1OC,-9.3,1.3,17.4*,-2.5
O=C(NC(=S)Nc1ccc(N2CCOCC2)c(Cl)c1)c1sc2ccccc2c1Cl,3.2,3.3,-3.5,-1.4
N#CC1(NC(=O)COC(=O)c2cc([N+](=O)[O-])ccc2N2CCCC2)CCCCC1,-1.9,/,17.5*,-8.9
COc1cc(C(=O)Nc2ccc(C)cn2)c([N+](=O)[O-])cc1OC,0.9,-8.8,-0.2,-4.6
SMILES,ZTA counter,HCV NS3 hel inh,Fh CTSL1 inh,EBNA-1 inh
CCN(CC(=O)Nc1ccccc1C(=O)OC)S(=O)(=O)c1ccccc1,-6.2,-3.2,0.2,-3.5
O=c1oc2ccc(Cl)cc2nc1/C=C(\O)c1cccs1,-9.2,14.5,3.2,10.7
COc1ccccc1OCCn1cc(/C=N/NC(N)=S)c2ccccc21,1.8,-6.2,95.1*,-1.7
O=C1N=c2ccc(Br)cc2=C1c1sc(=S)n(NS(=O)(=O)c2ccccc2)c1O,-22.3,-12.5,27.8*,6.7
Cc1ccc(N2C(=O)C(Cl)=C(N3CCOCC3)C2=O)cc1Cl,-10.5,-0.1,38.3*,-8.2
Cc1ccccc1C(=O)Nc1ccnn1C1CCN(Cc2ccccn2)CC1,10.3,5.2,3.0,-1.3
CC(C)(C)N1C(=O)Cc2c1nc(N)c1c(N)nc(N3CCCCC3CO)c(C#N)c21 (centres undefined),-6.7,-2.0,105.3*,-3.4
CC(=O)N1c2ccccc2C(=O)C1N1CCCCC1 (centres undefined),-8.4,-1.3,20.9*,-2.5
CNC(=O)C1CC(=O)N(c2ccc(F)c(Cl)c2)C1 (centres undefined),9.3,-2.8,4.2,7.4
Cc1nc2ccccc2c(=O)n1/N=C/c1ccncc1,-27.1,-2.1,18.4*,-10.9
C#CCOCCOCCOCCNc1nc(N2CCN(C(=O)CCCCCCCCCCNC(=O)[C@H](CCCCN)n3cc(C[C@@H](C)CC)nn3)CC2)nc(N2CCN(C(=O)CCCCCCCCCCNC(=O)[C@H](CCCN=C(N)N)n3cc(C[C@@H](C)CC)nn3)CC2)n1,70.1*,/,3.2,10.4
CCC(=O)c1cn(CC(=O)Nc2c(C)cccc2C)c2ccccc12,-8.9,3.0,-8.9,-12.8
CC(=O)c1ccc(NC(=O)CC2Nc3cccc4cccc(c34)NC2=O)cc1 (centres undefined),2.1,34.5,4.4,-22.0
CN(C(=O)COC(=O)c1ccc2ccccc2n1)C1CCS(=O)(=O)C1 (centres undefined),+,-8.5,-4.5,+
Cc1ccc(S(=O)(=O)N2CCCC(C(=O)Nc3cccnc3)C2)cc1 (centres undefined),-9.5,12.4,3.6,-0.8
COc1ccccc1-n1cnc(N)c1C(=O)c1ccccc1,-13.6,-1.7,18.8*,-11.4
Cc1ccc(S(=O)(=O)NN2C(=O)/C(=C/c3cccs3)SC2=S)cc1,15.1,16.6,-1.1,0.3
CCC(C)(C)NC(=O)C(c1ccc(F)cc1)N(Cc1cccc(OC)c1)C(=O)c1cnccn1 (centres undefined),1.9,0.3,-0.2,-9.2
CCOc1cc(N2CCOCC2)c(OCC)cc1NC(=O)COC(=O)c1cc2ccccc2cc1O,-15.1,3.6,57.6*,10.9
Cc1ccc(NC(=O)COC(=O)c2ccc([N+](=O)[O-])s2)c(C)c1,9.5,-3.9,28.2*,2.3
Cc1ccc(-n2nnc3c(SCC(=O)NCC4CCCO4)ncnc32)cc1 (centres undefined),1.4,-1.0,-3.0,-2.9
Cc1ccccc1Cn1c2ccccc2c2cnn(CC(=O)NCCCN3CCOCC3)c(=O)c21,6.1,-22.4,1.4,-1.4
[O-][N+]1=c2ccc(Nc3ccccc3)cc2=NC12CCCCC2,-10.6,-3.4,19.5*,0.8

# Screening data (PubChem BioAssay)
